Data as given in ChEMBL document CHEMBL5058577, “EUbOPEN Chemogenomics Library 2 (Multiplex)” (2022).

System: Fibroblast
Test: Multiplex assay against human fibroblast
Format: toxicity, cell-based
Procedure, shortened: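 Compound was added to live cells that had been stained at seeding with Hoechst33342, BioTracker Green Microtubule Cytoskeleton Dye, MitoTracker Red and Annexin V Alexa Fluor 680, and imaging followed on a CQ1 microscope at 37°C and 5% CO2. CellPathfinder machine-learning gating divided cells into Hoechst high-intensity objects or normal cells, normal cells into healthy, pyknosed or fragmented nuclei, and pyknosed cells into mitotic or apoptotic. Tubulin, mitochondrial-mass and membrane-permeability phenotypes are per cents of healthy-nucleus cells.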

[1] = 12 h, 1 µM, compound concentration 1 uM, replicate 1
[2] = 12 h, 1 µM, compound concentration 1 uM, replicate 2
[3] = 12 h, 10 µM, compound concentration 10 uM, replicate 1
[4] = 12 h, 10 µM, compound concentration 10 uM, replicate 2
[5] = 24 h, 1 µM, compound concentration 1 uM, replicate 1
[6] = 24 h, 1 µM, compound concentration 1 uM, replicate 2
[7] = 24 h, 10 µM, compound concentration 10 uM, replicate 1
[8] = 24 h, 10 µM, compound concentration 10 uM, replicate 2
[9] = 48 h, 1 µM, compound concentration 1 uM, replicate 1
[10] = 48 h, 1 µM, compound concentration 1 uM, replicate 2
[11] = 48 h, 10 µM, compound concentration 10 uM, replicate 1
[12] = 48 h, 10 µM, compound concentration 10 uM, replicate 2

## O=c1ccc2ccc(OCCCCN3CCN(c4cccc5sccc45)CC3)cc2[nH]1 [BREXPIPRAZOLE]
[1]
  Population Apoptotic (%): 56%
  Population Fragmented Nuclei (%): 17%
  Population Healthy Nuclei (%): 62%
  Population Hoechst High Intensity Objects (%): 2%
  Population Membrane Permeable-Phenotype (%): 0%
  Population Mitochondria Different-Phenotype (%): 5%
  Population Mitotic Cells (%): 44%
  Population Normal (%): 97%
  Population Pyknosed Nuclei (%): 20%
  Population Tubulin-Different-Phenotype (%): 41%
  Total Cell Count: 126
[2]
  Population Apoptotic (%): 48%
  Population Fragmented Nuclei (%): 33%
  Population Healthy Nuclei (%): 44%
  Population Hoechst High Intensity Objects (%): 5%
  Population Membrane Permeable-Phenotype (%): 2%
  Population Mitochondria Different-Phenotype (%): 15%
  Population Mitotic Cells (%): 51%
  Population Normal (%): 94%
  Population Pyknosed Nuclei (%): 21%
  Population Tubulin-Different-Phenotype (%): 73%
  Total Cell Count: 169
[3]
  Population Apoptotic (%): 68%
  Population Fragmented Nuclei (%): 16%
  Population Healthy Nuclei (%): 64%
  Population Hoechst High Intensity Objects (%): 1%
  Population Membrane Permeable-Phenotype (%): 0%
  Population Mitochondria Different-Phenotype (%): 39%
  Population Mitotic Cells (%): 31%
  Population Normal (%): 98%
  Population Pyknosed Nuclei (%): 19%
  Population Tubulin-Different-Phenotype (%): 83%
  Total Cell Count: 203
[4]
  Population Apoptotic (%): 45%
  Population Fragmented Nuclei (%): 30%
  Population Healthy Nuclei (%): 49%
  Population Hoechst High Intensity Objects (%): 11%
  Population Membrane Permeable-Phenotype (%): 2%
  Population Mitochondria Different-Phenotype (%): 25%
  Population Mitotic Cells (%): 54%
  Population Normal (%): 88%
  Population Pyknosed Nuclei (%): 20%
  Population Tubulin-Different-Phenotype (%): 81%
  Total Cell Count: 243
[5]
  Population Apoptotic (%): 56%
  Population Fragmented Nuclei (%): 17%
  Population Healthy Nuclei (%): 69%
  Population Hoechst High Intensity Objects (%): 1%
  Population Membrane Permeable-Phenotype (%): 0%
  Population Mitochondria Different-Phenotype (%): 8%
  Population Mitotic Cells (%): 43%
  Population Normal (%): 98%
  Population Pyknosed Nuclei (%): 13%
  Population Tubulin-Different-Phenotype (%): 43%
  Total Cell Count: 122
[6]
  Population Apoptotic (%): 33%
  Population Fragmented Nuclei (%): 32%
  Population Healthy Nuclei (%): 52%
  Population Hoechst High Intensity Objects (%): 3%
  Population Membrane Permeable-Phenotype (%): 2%
  Population Mitochondria Different-Phenotype (%): 14%
  Population Mitotic Cells (%): 66%
  Population Normal (%): 96%
  Population Pyknosed Nuclei (%): 14%
  Population Tubulin-Different-Phenotype (%): 76%
  Total Cell Count: 173
[7]
  Population Apoptotic (%): 58%
  Population Fragmented Nuclei (%): 13%
  Population Healthy Nuclei (%): 54%
  Population Hoechst High Intensity Objects (%): 13%
  Population Membrane Permeable-Phenotype (%): 0%
  Population Mitochondria Different-Phenotype (%): 63%
  Population Mitotic Cells (%): 41%
  Population Normal (%): 86%
  Population Pyknosed Nuclei (%): 31%
  Population Tubulin-Different-Phenotype (%): 85%
  Total Cell Count: 218
[8]
  Population Apoptotic (%): 65%
  Population Fragmented Nuclei (%): 30%
  Population Healthy Nuclei (%): 40%
  Population Hoechst High Intensity Objects (%): 19%
  Population Mitochondria Different-Phenotype (%): 34%
  Population Mitotic Cells (%): 34%
  Population Normal (%): 80%
  Population Pyknosed Nuclei (%): 28%
  Population Tubulin-Different-Phenotype (%): 71%
  Total Cell Count: 239
[9]
  Population Apoptotic (%): 62%
  Population Fragmented Nuclei (%): 24%
  Population Healthy Nuclei (%): 62%
  Population Hoechst High Intensity Objects (%): 4%
  Population Membrane Permeable-Phenotype (%): 0%
  Population Mitochondria Different-Phenotype (%): 10%
  Population Mitotic Cells (%): 37%
  Population Normal (%): 95%
  Population Pyknosed Nuclei (%): 12%
  Population Tubulin-Different-Phenotype (%): 52%
  Total Cell Count: 133
[10]
  Population Apoptotic (%): 60%
  Population Fragmented Nuclei (%): 42%
  Population Healthy Nuclei (%): 51%
  Population Membrane Permeable-Phenotype (%): 1%
  Population Mitochondria Different-Phenotype (%): 9%
  Population Mitotic Cells (%): 40%
  Population Pyknosed Nuclei (%): 5%
  Population Tubulin-Different-Phenotype (%): 67%
  Total Cell Count: 175
[11]
  Population Apoptotic (%): 62%
  Population Fragmented Nuclei (%): 18%
  Population Healthy Nuclei (%): 50%
  Population Hoechst High Intensity Objects (%): 34%
  Population Membrane Permeable-Phenotype (%): 0%
  Population Mitochondria Different-Phenotype (%): 60%
  Population Mitotic Cells (%): 37%
  Population Normal (%): 65%
  Population Pyknosed Nuclei (%): 31%
  Population Tubulin-Different-Phenotype (%): 88%
  Total Cell Count: 208
[12]
  Population Apoptotic (%): 44%
  Population Fragmented Nuclei (%): 30%
  Population Healthy Nuclei (%): 43%
  Population Mitochondria Different-Phenotype (%): 20%
  Population Mitotic Cells (%): 55%
  Population Pyknosed Nuclei (%): 26%
  Population Tubulin-Different-Phenotype (%): 55%
  Total Cell Count: 317
